ChEMBL document CHEMBL1147863, “Synthesis, antimicrobial activities and cytogenetic studies of newer diazepino quinoline derivatives via Vilsmeier-Haack reaction” (2007)
Calls of active or inactive are those of the source. The rule behind the calls is not given here.

Assays:
[1] = system: Fusarium oxysporum; assay: Antifungal activity against Fusarium oxysporum at 0.5% (w/v) concentration by disc diffusion method; type: functional
In short: (§1)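 Potato dextrose agar plates were seeded with a spore suspension (10⁶ spores/mL). Compounds in acetone at a final 0.5%, 1% or 2% w/v were loaded onto 5 mm filter-paper discs. Plates were incubated at 28 ± 2 °C for four days. Zone diameter was measured after subtracting the acetone-only plate zone, with carbendazim as standard.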

[2] = system: Aeromonas hydrophila; assay: Antibacterial activity against Aeromonas hydrophila at 0.125% (w/v) concentration after 24 hrs by disc diffusion method; type: functional
In short: (§2)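 Disc diffusion on nutrient agar (pH 7.5 ± 0.2) swabbed with bacterial culture; compounds dissolved in chloroform at 0.125%, 0.25% or 0.5% w/v, soaked onto 5 mm filter paper discs placed on seeded plates. Incubated 35 ± 2 °C, 24 h; inhibition zone diameter (mm) measured, minus zone from solvent-only plate.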

[3] = system: Alternaria macrospora; assay: Antifungal activity against Alternaria macrospora at 2% (w/v) concentration by disc diffusion method; type: functional; in short: as §1
[4] = system: Talaromyces funiculosus; assay: Antifungal activity against Penicillium funiculosum at 2% (w/v) concentration by disc diffusion method; type: functional; in short: as §1
[5] = system: Fusarium oxysporum; assay: Antifungal activity against Fusarium oxysporum at 1% (w/v) concentration by disc diffusion method; type: functional; in short: as §1
[6] = system: Aspergillus flavus; assay: Antifungal activity against Aspergillus flavus at 2% (w/v) concentration by disc diffusion method; type: functional; in short: as §1
[7] = system: Talaromyces funiculosus; assay: Antifungal activity against Penicillium funiculosum at 0.5% (w/v) concentration by disc diffusion method; type: functional; in short: as §1
[8] = system: Talaromyces funiculosus; assay: Antifungal activity against Penicillium funiculosum at 1% (w/v) concentration by disc diffusion method; type: functional; in short: as §1
[9] = system: Escherichia coli; assay: Antibacterial activity against Escherichia coli at 0.25% (w/v) concentration after 24 hrs by disc diffusion method; type: functional; in short: as §2
[10] = system: Salmonella typhi; assay: Antibacterial activity against Salmonella typhi at 0.125% (w/v) concentration after 24 hrs by disc diffusion method; type: functional, Salmonella enterica subsp. enterica serovar Typhi
In short: (§3)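 Disc diffusion on nutrient agar (pH 7.5 ± 0.2) swabbed with bacteria. Compounds were dissolved in chloroform at a final 0.125%, 0.25% or 0.5% w/v and loaded onto 5 mm filter-paper discs. Plates were incubated at 35 ± 2 °C for 24 h. The inhibition-zone diameter (mm) was reported after subtracting the zone of the solvent-only plate.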

[11] = system: Aspergillus flavus; assay: Antifungal activity against Aspergillus flavus at 1% (w/v) concentration by disc diffusion method; type: functional; in short: as §1
[12] = system: Escherichia coli; assay: Antibacterial activity against Escherichia coli at 0.125% (w/v) concentration after 24 hrs by disc diffusion method; type: functional; in short: as §2
[13] = system: Fusarium oxysporum; assay: Antifungal activity against Fusarium oxysporum at 2% (w/v) concentration by disc diffusion method; type: functional; in short: as §1
[14] = system: Aspergillus flavus; assay: Antifungal activity against Aspergillus flavus at 0.5% (w/v) concentration by disc diffusion method; type: functional; in short: as §1
[15] = system: Alternaria macrospora; assay: Antifungal activity against Alternaria macrospora at 1% (w/v) concentration by disc diffusion method; type: functional; in short: as §1
[16] = system: Aeromonas hydrophila; assay: Antibacterial activity against Aeromonas hydrophila at 0.5% (w/v) concentration after 24 hrs by disc diffusion method; type: functional; in short: as §2
[17] = system: Aeromonas hydrophila; assay: Antibacterial activity against Aeromonas hydrophila at 0.25% (w/v) concentration after 24 hrs by disc diffusion method; type: functional; in short: as §2
[18] = system: Alternaria macrospora; assay: Antifungal activity against Alternaria macrospora at 0.5% (w/v) concentration by disc diffusion method; type: functional; in short: as §1
[19] = system: Salmonella typhi; assay: Antibacterial activity against Salmonella typhi at 0.5% (w/v) concentration after 24 hrs by disc diffusion method; type: functional, Salmonella enterica subsp. enterica serovar Typhi; in short: as §3
[20] = system: Escherichia coli; assay: Antibacterial activity against Escherichia coli at 0.5% (w/v) concentration by after 24 hrs by disc diffusion method; type: functional; in short: as §2
[21] = system: Salmonella typhi; assay: Antibacterial activity against Salmonella typhi at 0.25% (w/v) concentration after 24 hrs by disc diffusion method; type: functional, Salmonella enterica subsp. enterica serovar Typhi; in short: as §3
[22] = Induction of chromosomal aberration in human peripheral blood leukocytes assessed as number of chromatid breaks at 20 ug/mL after 24 hrs; type: functional, Leukocyte
In short: (§4)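 Leukocytes from venous blood of three healthy non-smoking male donors, cultured at 37 °C for 72 h in McCoy's 5a with AB serum and PHA. Compound in 1% acetone was added at 0, 24 or 48 h after culture initiation (72, 48 or 24 h exposure), with water and acetone controls and triplicate cultures. Colchicine was added before harvest, then KCl hypotonic, fixation and Giemsa staining. Gaps and breaks were counted in 350 metaphases per treatment.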

[23] = Induction of chromosomal aberration in human peripheral blood leukocytes assessed as number of chromatid gaps at 20 ug/mL after 24 hrs; type: functional, Leukocyte; in short: as §4

Row | Structure (SMILES) | inhibition zone (IZ) [1] [mm] | inhibition zone (IZ) [2] [mm] | inhibition zone (IZ) [3] [mm] | inhibition zone (IZ) [4] [mm] | inhibition zone (IZ) [5] [mm] | inhibition zone (IZ) [6] [mm] | inhibition zone (IZ) [7] [mm] | inhibition zone (IZ) [8] [mm] | inhibition zone (IZ) [9] [mm] | inhibition zone (IZ) [10] [mm] | inhibition zone (IZ) [11] [mm] | inhibition zone (IZ) [13] [mm] | inhibition zone (IZ) [14] [mm] | inhibition zone (IZ) [15] [mm] | inhibition zone (IZ) [16] [mm] | inhibition zone (IZ) [17] [mm] | inhibition zone (IZ) [18] [mm] | inhibition zone (IZ) [19] [mm] | inhibition zone (IZ) [20] [mm] | inhibition zone (IZ) [21] [mm] | also measured
1 | Clc1ccc2nc3c(c(Cl)c2c1)C=NNC=C3 | 4 | 6 | 15 | 14 | 8 | 13 | 6 | 9 | 7 | 6 | 8 | 13 | 5 | 9 | 16 | 11 | 5 | 19 | 11 | 12 | inhibition zone (IZ) [12]: 3 mm
2 | COC(=O)Nc1nc2ccccc2[nH]1 [CARBENDAZIM] | 6 |  | 18 | 21 | 11 | 21 | 9 | 16 |  |  | 14 | 18 | 6 | 13 |  |  | 7 |  |  |  | 
3 | Cc1cccc2c(Cl)c(C=O)c(/C=C/O)nc12 |  | 4 | 9 | 6 | 3 | 5 |  | 2 |  | 4 | 2 | 7 | 1 | 5 | 11 | 8 | 2 | 11 |  | 7 | Activity [1]: inactive; Activity [7]: inactive; Activity [9]: inactive; Activity [12]: inactive; Activity [20]: inactive
4 | Cc1ccc2c(Cl)c3c(nc2c1)C=CNN=C3 | 3 | 5 | 12 | 11 | 7 | 11 | 3 | 6 | 1 | 4 | 7 | 11 | 4 | 10 | 12 | 9 | 4 | 13 | 5 | 9 | Activity [22]: 0.6%; Activity [23]: 1.1%; Activity [12]: inactive
5 | Clc1c2c(nc3ccccc13)C=CNN=C2 |  | 5 | 7 | 9 | 3 | 9 | 1 | 4 | 2 | 4 | 5 | 7 | 3 | 3 | 12 | 8 | 1 | 10 | 4 | 6 | Activity [1]: inactive; Activity [12]: inactive
6 | Cc1ccc2c(Cl)c(C=O)c(/C=C/O)nc2c1 | 1 | 3 | 7 | 8 | 4 | 9 | 1 | 3 |  | 4 | 5 | 9 | 3 | 4 | 10 | 7 | 2 | 13 | 2 | 8 | Activity [9]: inactive; Activity [12]: inactive
7 | O=Cc1c(/C=C/O)nc2ccccc2c1Cl |  | 4 | 4 | 5 |  | 8 |  | 1 |  | 3 | 3 | 4 | 2 | 1 | 9 | 6 |  | 9 |  | 5 | Activity [1]: inactive; Activity [5]: inactive; Activity [7]: inactive; Activity [9]: inactive; Activity [12]: inactive; Activity [18]: inactive; Activity [20]: inactive
8 | O=Cc1c(/C=C/O)nc2ccc(Cl)cc2c1Cl | 2 | 5 | 11 | 10 | 5 | 10 | 2 | 5 | 5 | 6 | 6 | 11 | 3 | 7 | 14 | 9 | 3 | 17 | 8 | 11 | inhibition zone (IZ) [12]: 1 mm
9 | Cc1ccc(C)c2c(Cl)c(C=O)c(/C=C/O)nc12 | 3 | 4 | 13 | 11 | 7 | 12 | 3 | 7 | 5 | 5 | 7 | 12 | 4 | 8 | 10 | 6 | 3 | 13 | 9 | 8 | inhibition zone (IZ) [12]: 3 mm
10 | CN[C@@H]1[C@H](O[C@H]2[C@H](O[C@H]3[C@H](O)[C@@H](O)[C@H](N=C(N)N)[C@@H](O)[C@@H]3N=C(N)N)O[C@@H](C)[C@]2(O)C=O)O[C@@H](CO)[C@H](O)[C@H]1O (stereo in doubt) [STREPTOMYCIN] |  | 8 |  |  |  |  |  |  | 9 | 8 |  |  |  |  | 19 | 12 |  | 18 | 15 | 10 | inhibition zone (IZ) [12]: 6 mm
